From ChEMBL document CHEMBL5058577, “EUbOPEN Chemogenomics Library 2 (Multiplex)” (2022)

System: U2OS
Test: Multiplex assay against U2OS
Assay type: toxicity, cell-based
Details: human
How it was run: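 At seeding, live cells were stained with Hoechst33342, BioTracker Green Microtubule Cytoskeleton Dye, MitoTracker Red and Annexin V Alexa Fluor 680. After compound addition they were imaged on a CQ1 microscope at 37°C and 5% CO2, and CellPathfinder machine-learning gating sorted them into Hoechst high-intensity objects or normal cells, with normal cells further split into healthy, pyknosed or fragmented nuclei and pyknosed cells into mitotic or apoptotic. Tubulin, mitochondrial-mass and membrane-permeability phenotypes are given as per cents of cells with healthy nuclei.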

[1] = 12 h, 1 µM, compound concentration 1 uM, replicate 1
[2] = 12 h, 1 µM, compound concentration 1 uM, replicate 2
[3] = 12 h, 10 µM, compound concentration 10 uM, replicate 1
[4] = 12 h, 10 µM, compound concentration 10 uM, replicate 2
[5] = 24 h, 1 µM, compound concentration 1 uM, replicate 1
[6] = 24 h, 1 µM, compound concentration 1 uM, replicate 2
[7] = 24 h, 10 µM, compound concentration 10 uM, replicate 1
[8] = 24 h, 10 µM, compound concentration 10 uM, replicate 2
[9] = 48 h, 1 µM, compound concentration 1 uM, replicate 1
[10] = 48 h, 1 µM, compound concentration 1 uM, replicate 2
[11] = 48 h, 10 µM, compound concentration 10 uM, replicate 1
[12] = 48 h, 10 µM, compound concentration 10 uM, replicate 2

CN1CCN(c2ccc(Nc3c4ccccc4nc4ccccc34)cc2)CC1.Cl.Cl.O
Population Apoptotic (%) [1]: 100% | Population Fragmented Nuclei (%) [1]: 25% | Population Healthy Nuclei (%) [1]: 65% | Population Hoechst High Intensity Objects (%) [1]: 0% | Population Membrane Permeable-Phenotype (%) [1]: 19% | Population Mitochondria Different-Phenotype (%) [1]: 7% | Population Mitotic Cells (%) [1]: 0% | Population Normal (%) [1]: 99% | Population Pyknosed Nuclei (%) [1]: 8% | Population Tubulin-Different-Phenotype (%) [1]: 17% | Total Cell Count [1]: 193 | Population Apoptotic (%) [2]: 87% | Population Fragmented Nuclei (%) [2]: 23% | Population Healthy Nuclei (%) [2]: 69% | Population Membrane Permeable-Phenotype (%) [2]: 14% | Population Mitochondria Different-Phenotype (%) [2]: 13% | Population Mitotic Cells (%) [2]: 12% | Population Normal (%) [2]: 100% | Population Pyknosed Nuclei (%) [2]: 7% | Population Tubulin-Different-Phenotype (%) [2]: 13% | Total Cell Count [2]: 107 | Population Apoptotic (%) [3]: 93% | Population Fragmented Nuclei (%) [3]: 54% | Population Healthy Nuclei (%) [3]: 38% | Population Hoechst High Intensity Objects (%) [3]: 0% | Population Membrane Permeable-Phenotype (%) [3]: 65% | Population Mitochondria Different-Phenotype (%) [3]: 95% | Population Mitotic Cells (%) [3]: 6% | Population Normal (%) [3]: 99% | Population Pyknosed Nuclei (%) [3]: 7% | Population Tubulin-Different-Phenotype (%) [3]: 82% | Total Cell Count [3]: 213 | Population Apoptotic (%) [4]: 100% | Population Fragmented Nuclei (%) [4]: 62% | Population Healthy Nuclei (%) [4]: 31% | Population Hoechst High Intensity Objects (%) [4]: 2% | Population Membrane Permeable-Phenotype (%) [4]: 70% | Population Mitochondria Different-Phenotype (%) [4]: 100% | Population Mitotic Cells (%) [4]: 0% | Population Normal (%) [4]: 97% | Population Pyknosed Nuclei (%) [4]: 6% | Population Tubulin-Different-Phenotype (%) [4]: 85% | Total Cell Count [4]: 132 | Population Apoptotic (%) [5]: 92% | Population Fragmented Nuclei (%) [5]: 28% | Population Healthy Nuclei (%) [5]: 64% | Population Hoechst High Intensity Objects (%) [5]: 1% | Population Membrane Permeable-Phenotype (%) [5]: 10% | Population Mitochondria Different-Phenotype (%) [5]: 6% | Population Mitotic Cells (%) [5]: 7% | Population Normal (%) [5]: 98% | Population Pyknosed Nuclei (%) [5]: 6% | Population Tubulin-Different-Phenotype (%) [5]: 7% | Total Cell Count [5]: 200 | Population Apoptotic (%) [6]: 100% | Population Fragmented Nuclei (%) [6]: 29% | Population Healthy Nuclei (%) [6]: 60% | Population Hoechst High Intensity Objects (%) [6]: 4% | Population Membrane Permeable-Phenotype (%) [6]: 5% | Population Mitochondria Different-Phenotype (%) [6]: 12% | Population Mitotic Cells (%) [6]: 0% | Population Normal (%) [6]: 95% | Population Pyknosed Nuclei (%) [6]: 10% | Population Tubulin-Different-Phenotype (%) [6]: 6% | Total Cell Count [6]: 124 | Population Apoptotic (%) [7]: 100% | Population Fragmented Nuclei (%) [7]: 46% | Population Healthy Nuclei (%) [7]: 42% | Population Hoechst High Intensity Objects (%) [7]: 4% | Population Membrane Permeable-Phenotype (%) [7]: 85% | Population Mitochondria Different-Phenotype (%) [7]: 96% | Population Mitotic Cells (%) [7]: 0% | Population Normal (%) [7]: 95% | Population Pyknosed Nuclei (%) [7]: 11% | Population Tubulin-Different-Phenotype (%) [7]: 90% | Total Cell Count [7]: 205 | Population Apoptotic (%) [8]: 90% | Population Fragmented Nuclei (%) [8]: 69% | Population Healthy Nuclei (%) [8]: 23% | Population Hoechst High Intensity Objects (%) [8]: 10% | Population Membrane Permeable-Phenotype (%) [8]: 96% | Population Mitochondria Different-Phenotype (%) [8]: 100% | Population Mitotic Cells (%) [8]: 10% | Population Normal (%) [8]: 89% | Population Pyknosed Nuclei (%) [8]: 7% | Population Tubulin-Different-Phenotype (%) [8]: 100% | Total Cell Count [8]: 148 | Population Apoptotic (%) [9]: 87% | Population Fragmented Nuclei (%) [9]: 36% | Population Healthy Nuclei (%) [9]: 52% | Population Hoechst High Intensity Objects (%) [9]: 4% | Population Membrane Permeable-Phenotype (%) [9]: 6% | Population Mitochondria Different-Phenotype (%) [9]: 4% | Population Mitotic Cells (%) [9]: 12% | Population Normal (%) [9]: 95% | Population Pyknosed Nuclei (%) [9]: 10% | Population Tubulin-Different-Phenotype (%) [9]: 3% | Total Cell Count [9]: 231 | Population Apoptotic (%) [10]: 100% | Population Fragmented Nuclei (%) [10]: 40% | Population Healthy Nuclei (%) [10]: 47% | Population Hoechst High Intensity Objects (%) [10]: 5% | Population Membrane Permeable-Phenotype (%) [10]: 19% | Population Mitochondria Different-Phenotype (%) [10]: 7% | Population Mitotic Cells (%) [10]: 0% | Population Normal (%) [10]: 94% | Population Pyknosed Nuclei (%) [10]: 12% | Population Tubulin-Different-Phenotype (%) [10]: 9% | Total Cell Count [10]: 147 | Population Apoptotic (%) [11]: 96% | Population Fragmented Nuclei (%) [11]: 53% | Population Healthy Nuclei (%) [11]: 30% | Population Hoechst High Intensity Objects (%) [11]: 18% | Population Membrane Permeable-Phenotype (%) [11]: 91% | Population Mitochondria Different-Phenotype (%) [11]: 90% | Population Mitotic Cells (%) [11]: 3% | Population Normal (%) [11]: 81% | Population Pyknosed Nuclei (%) [11]: 15% | Population Tubulin-Different-Phenotype (%) [11]: 93% | Total Cell Count [11]: 243 | Population Apoptotic (%) [12]: 100% | Population Fragmented Nuclei (%) [12]: 76% | Population Healthy Nuclei (%) [12]: 19% | Population Hoechst High Intensity Objects (%) [12]: 15% | Population Membrane Permeable-Phenotype (%) [12]: 100% | Population Mitochondria Different-Phenotype (%) [12]: 96% | Population Mitotic Cells (%) [12]: 0% | Population Normal (%) [12]: 84% | Population Pyknosed Nuclei (%) [12]: 4% | Population Tubulin-Different-Phenotype (%) [12]: 100% | Total Cell Count [12]: 173

COc1ccc2c(c1OCc1ccccc1)C[C@@H](C(=O)O)N(C(=O)C(c1ccccc1)c1ccccc1)C2 [OLODANRIGAN]
Population Apoptotic (%) [1]: 82% | Population Fragmented Nuclei (%) [1]: 31% | Population Healthy Nuclei (%) [1]: 59% | Population Hoechst High Intensity Objects (%) [1]: 2% | Population Membrane Permeable-Phenotype (%) [1]: 4% | Population Mitochondria Different-Phenotype (%) [1]: 0% | Population Mitotic Cells (%) [1]: 17% | Population Normal (%) [1]: 97% | Population Pyknosed Nuclei (%) [1]: 8% | Population Tubulin-Different-Phenotype (%) [1]: 1% | Total Cell Count [1]: 286 | Population Apoptotic (%) [2]: 66% | Population Fragmented Nuclei (%) [2]: 18% | Population Healthy Nuclei (%) [2]: 75% | Population Hoechst High Intensity Objects (%) [2]: 3% | Population Membrane Permeable-Phenotype (%) [2]: 6% | Population Mitochondria Different-Phenotype (%) [2]: 4% | Population Mitotic Cells (%) [2]: 33% | Population Normal (%) [2]: 96% | Population Pyknosed Nuclei (%) [2]: 5% | Population Tubulin-Different-Phenotype (%) [2]: 2% | Total Cell Count [2]: 112 | Population Apoptotic (%) [3]: 78% | Population Fragmented Nuclei (%) [3]: 30% | Population Healthy Nuclei (%) [3]: 64% | Population Hoechst High Intensity Objects (%) [3]: 1% | Population Membrane Permeable-Phenotype (%) [3]: 6% | Population Mitochondria Different-Phenotype (%) [3]: 1% | Population Mitotic Cells (%) [3]: 21% | Population Normal (%) [3]: 98% | Population Pyknosed Nuclei (%) [3]: 5% | Population Tubulin-Different-Phenotype (%) [3]: 2% | Total Cell Count [3]: 273 | Population Apoptotic (%) [4]: 81% | Population Fragmented Nuclei (%) [4]: 26% | Population Healthy Nuclei (%) [4]: 63% | Population Hoechst High Intensity Objects (%) [4]: 0% | Population Membrane Permeable-Phenotype (%) [4]: 2% | Population Mitotic Cells (%) [4]: 18% | Population Normal (%) [4]: 99% | Population Pyknosed Nuclei (%) [4]: 10% | Total Cell Count [4]: 110 | Population Apoptotic (%) [5]: 87% | Population Fragmented Nuclei (%) [5]: 25% | Population Healthy Nuclei (%) [5]: 64% | Population Hoechst High Intensity Objects (%) [5]: 0% | Population Membrane Permeable-Phenotype (%) [5]: 2% | Population Mitochondria Different-Phenotype (%) [5]: 0% | Population Mitotic Cells (%) [5]: 12% | Population Normal (%) [5]: 99% | Population Pyknosed Nuclei (%) [5]: 10% | Population Tubulin-Different-Phenotype (%) [5]: 2% | Total Cell Count [5]: 311 | Population Apoptotic (%) [6]: 55% | Population Fragmented Nuclei (%) [6]: 18% | Population Healthy Nuclei (%) [6]: 74% | Population Hoechst High Intensity Objects (%) [6]: 2% | Population Membrane Permeable-Phenotype (%) [6]: 9% | Population Mitochondria Different-Phenotype (%) [6]: 6% | Population Mitotic Cells (%) [6]: 44% | Population Normal (%) [6]: 97% | Population Pyknosed Nuclei (%) [6]: 6% | Population Tubulin-Different-Phenotype (%) [6]: 5% | Total Cell Count [6]: 143 | Population Apoptotic (%) [7]: 83% | Population Fragmented Nuclei (%) [7]: 27% | Population Healthy Nuclei (%) [7]: 66% | Population Hoechst High Intensity Objects (%) [7]: 1% | Population Membrane Permeable-Phenotype (%) [7]: 4% | Population Mitochondria Different-Phenotype (%) [7]: 0% | Population Mitotic Cells (%) [7]: 16% | Population Normal (%) [7]: 98% | Population Pyknosed Nuclei (%) [7]: 5% | Population Tubulin-Different-Phenotype (%) [7]: 1% | Total Cell Count [7]: 318 | Population Apoptotic (%) [8]: 50% | Population Fragmented Nuclei (%) [8]: 22% | Population Healthy Nuclei (%) [8]: 72% | Population Hoechst High Intensity Objects (%) [8]: 0% | Population Mitochondria Different-Phenotype (%) [8]: 1% | Population Mitotic Cells (%) [8]: 50% | Population Normal (%) [8]: 100% | Population Pyknosed Nuclei (%) [8]: 4% | Population Tubulin-Different-Phenotype (%) [8]: 2% | Total Cell Count [8]: 123 | Population Apoptotic (%) [9]: 91% | Population Fragmented Nuclei (%) [9]: 22% | Population Healthy Nuclei (%) [9]: 70% | Population Hoechst High Intensity Objects (%) [9]: 3% | Population Membrane Permeable-Phenotype (%) [9]: 4% | Population Mitochondria Different-Phenotype (%) [9]: 1% | Population Mitotic Cells (%) [9]: 8% | Population Normal (%) [9]: 96% | Population Pyknosed Nuclei (%) [9]: 7% | Population Tubulin-Different-Phenotype (%) [9]: 2% | Total Cell Count [9]: 483 | Population Apoptotic (%) [10]: 78% | Population Fragmented Nuclei (%) [10]: 14% | Population Healthy Nuclei (%) [10]: 77% | Population Hoechst High Intensity Objects (%) [10]: 4% | Population Membrane Permeable-Phenotype (%) [10]: 3% | Population Mitochondria Different-Phenotype (%) [10]: 3% | Population Mitotic Cells (%) [10]: 21% | Population Normal (%) [10]: 95% | Total Cell Count [10]: 184 | Population Apoptotic (%) [11]: 88% | Population Fragmented Nuclei (%) [11]: 20% | Population Healthy Nuclei (%) [11]: 71% | Population Hoechst High Intensity Objects (%) [11]: 1% | Population Membrane Permeable-Phenotype (%) [11]: 5% | Population Mitochondria Different-Phenotype (%) [11]: 1% | Population Mitotic Cells (%) [11]: 11% | Population Normal (%) [11]: 98% | Population Pyknosed Nuclei (%) [11]: 8% | Population Tubulin-Different-Phenotype (%) [11]: 3% | Total Cell Count [11]: 451 | Population Apoptotic (%) [12]: 85% | Population Fragmented Nuclei (%) [12]: 18% | Population Healthy Nuclei (%) [12]: 77% | Population Membrane Permeable-Phenotype (%) [12]: 7% | Population Mitochondria Different-Phenotype (%) [12]: 6% | Population Mitotic Cells (%) [12]: 14% | Population Pyknosed Nuclei (%) [12]: 4% | Population Tubulin-Different-Phenotype (%) [12]: 5% | Total Cell Count [12]: 163
